Measured values taken from ChEMBL document CHEMBL1133845, “N-propargyl-2-alkynylbenzothiazolium aza-enediynes: role of the 2-alkynylbenzothiazolium functionality in DNA cleavage” (Bioorg Med Chem Lett, 2001).

Assay: Normalized percent cleavage of DNA from cleavage reactions (20 h) containing 100 μM compound and 50 μM (bp) supercoiled DNA at pH 9.0 in 20 mM TRIS buffer
How it was run: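 Supercoiled ΦX174 DNA (50 μM bp) incubated with 100 μM compound in 20 mM TRIS, pH 9, for 20 h at 37 °C. Relaxed circular (Form II) and linear (Form III) DNA resolved on agarose gel and expressed as normalized percent cleavage. Mean ± SD over separate determinations.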

| SMILES | DNA cleavage |
| --- | --- |
| C[n+]1c(C#Cc2ccccc2)sc2ccccc21 | 48% |
| C#CC[n+]1c(C#Cc2ccc(C)cc2)sc2ccccc21 | 42% |
| C#CC[n+]1c(C#C[Si](C)(C)C)sc2ccccc21 | 33% |

Second part, the compound after the results:

| DNA cleavage | SMILES |
| --- | --- |
| 7% | C#CC[n+]1c(C#C[Si](C(C)C)(C(C)C)C(C)C)sc2ccccc21 |
| 0% | C(#Cc1nc2ccccc2s1)c1ccccc1 |
| 40% | C#CC[n+]1c(C#Cc2ccccc2)sc2ccccc21 |
